# Results taken from ChEMBL document CHEMBL3097989, “Antimicrobial activity of de novo designed cationic peptides against multi-resistant clinical isolates” (Eur J Med Chem, 2014).
# Calls of active or inactive are those of the source. No cut-off for these calls is given here. Where a SMILES comes first, the peptide text is derived from it.
# Assays:
# Pseudomonas aeruginosa [1] = test: Antibacterial activity against Pseudomonas aeruginosa M13513 clinical isolate expressing blaKPC-2 gene by microdilution test; assay type: functional
# In short: (§1)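 MIC by standard broth microdilution following CLSI recommendations, in Mueller Hinton broth supplemented with Ca²⁺ (20-25mg/L) and Mg²⁺ (10-12.5mg/L); peptides tested against a panel of multi-resistant clinical isolates plus ATCC reference strains.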
# Staphylococcus aureus [2] = test: Antibacterial activity against Staphylococcus aureus M6794 clinical isolate expressing mecA gene by microdilution test; assay type: functional
# In short: (§2)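 MIC by standard broth microdilution following CLSI recommendations, in Mueller Hinton broth supplemented with Ca²⁺ (20-25 mg/L) and Mg²⁺ (10-12.5 mg/L); ATCC reference strains included in the panel.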
# Staphylococcus aureus [3] = test: Antibacterial activity against Staphylococcus aureus ATCC 29213 by microdilution test; assay type: functional; in short: as §2
# Staphylococcus warneri = test: Antibacterial activity against Staphylococcus warneri M6823 clinical isolate expressing mecA gene by microdilution test; assay type: functional; in short: as §2
# Klebsiella pneumoniae [4] = test: Antibacterial activity against Klebsiella pneumoniae M13540 clinical isolate expressing blaKPC-2 gene by microdilution test; assay type: functional; in short: as §1
# [5] = Toxicity in human RBC assessed as hemolytic activity relative to control; assay type: cell-based, Erythrocyte; conditions: red blood cells (RBC), read-out: Activity
# In short: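 Heparinized human whole blood diluted 3x in PBS and centrifuged 10 min at 1500 rpm, repeated three times. Cells resuspended to 10% (v/v), then diluted to about 0.5% (v/v). Peptides added at various concentrations for 30 min at 37 °C. Supernatant absorbance read at 550 nm. Lysis calculated against buffer (0%) and water (100%). Readings taken in triplicate and averaged.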
# Staphylococcus cohnii = test: Antibacterial activity against Staphylococcus cohnii M6767 clinical isolate expressing mecA gene by microdilution test; assay type: functional; in short: as §2
# Pseudomonas aeruginosa [6] = test: Antibacterial activity against Pseudomonas aeruginosa ATCC 27853 by microdilution test; assay type: functional; in short: as §1
# Escherichia coli = test: Antibacterial activity against Escherichia coli ATCC 25922 by microdilution test; assay type: functional; in short: as §1
# Enterococcus gallinarum [7] = test: Antibacterial activity against Enterococcus gallinarum M2685 clinical isolate expressing vanC1 and vanA gene by microdilution test; assay type: functional; in short: as §1
# Klebsiella pneumoniae [8] = test: Antibacterial activity against Klebsiella pneumoniae M9170 clinical isolate expressing blaOXA-GIII gene by microdilution test; assay type: functional; in short: as §1
# Pseudomonas aeruginosa [9] = test: Antibacterial activity against Pseudomonas aeruginosa M7723 clinical isolate expressing blaKPC-2 gene by microdilution test; assay type: functional; in short: as §2
# Enterococcus faecium [10] = test: Antibacterial activity against Enterococcus faecium M2304 clinical isolate expressing vanA gene by microdilution test; assay type: functional; in short: as §1
# Pseudomonas aeruginosa [11] = test: Antibacterial activity against Pseudomonas aeruginosa PCOS12 by microdilution test; assay type: functional; in short: as §2
# Enterococcus faecium [12] = test: Antibacterial activity against Enterococcus faecium PZAP95 by microdilution test; assay type: functional; in short: as §1
# Enterococcus faecalis [13] = test: Antibacterial activity against Enterococcus faecalis M6534 clinical isolate expressing vanB gene by microdilution test; assay type: functional; in short: as §1
# Pseudomonas aeruginosa [14] = test: Antibacterial activity against Pseudomonas aeruginosa M11005 clinical isolate expressing blaKPC-2 gene by microdilution test; assay type: functional; in short: as §1
# Acinetobacter sp. [15] = test: Antibacterial activity against Acinetobacter sp. M7978 clinical isolate expressing blaIMP-1 gene by microdilution test; assay type: functional; in short: as §1
# Acinetobacter sp. [16] = test: Antibacterial activity against Acinetobacter sp. M5949 clinical isolate expressing blaOXA-23 and blaOXA-GVI gene by microdilution test; assay type: functional; in short: as §1
# Klebsiella pneumoniae [17] = test: Antibacterial activity against Klebsiella pneumoniae PFAV3 by microdilution test; assay type: functional; in short: as §1
# Enterococcus faecium [18] = test: Antibacterial activity against Enterococcus faecium M6261 by microdilution test; assay type: functional; in short: as §1
# Klebsiella pneumoniae [19] = test: Antibacterial activity against Klebsiella pneumoniae M9140 clinical isolate expressing blaCIT gene by microdilution test; assay type: functional; in short: as §1
# Enterococcus gallinarum [20] = test: Antibacterial activity against Enterococcus gallinarum M2723 clinical isolate expressing vanC1 and vanA gene by microdilution test; assay type: functional; in short: as §1
# Enterococcus faecium [21] = test: Antibacterial activity against Enterococcus faecium M2481 clinical isolate expressing vanB gene by microdilution test; assay type: functional; in short: as §1
# Enterococcus faecium [22] = test: Antibacterial activity against Enterococcus faecium M2619 clinical isolate expressing vanB gene by microdilution test; assay type: functional; in short: as §1
# Acinetobacter sp. [23] = test: Antibacterial activity against Acinetobacter sp. M5282 clinical isolate expressing blaOXA-51 gene by microdilution test; assay type: functional; in short: as §1
# Enterococcus faecium [24] = test: Antibacterial activity against Enterococcus faecium M2664 clinical isolate expressing vanA gene by microdilution test; assay type: functional; in short: as §1
# Acinetobacter sp. [25] = test: Antibacterial activity against Acinetobacter sp. M7489 clinical isolate expressing blaOXA-51 and blaTEM gene by microdilution test; assay type: functional; in short: as §1
# Klebsiella pneumoniae [26] = test: Antibacterial activity against Klebsiella pneumoniae M9491 clinical isolate expressing blaMOX gene by microdilution test; assay type: functional; in short: as §1
# Enterococcus faecalis [27] = test: Antibacterial activity against Enterococcus faecalis ATCC 51299 clinical isolate expressing vanB gene by microdilution test; assay type: functional; in short: as §1
# Enterococcus faecalis [28] = test: Antibacterial activity against Enterococcus faecalis M4992 clinical isolate expressing vanA gene by microdilution test; assay type: functional; in short: as §1
# Enterococcus faecalis [29] = test: Antibacterial activity against Enterococcus faecalis M4449 clinical isolate expressing vanA gene by microdilution test; assay type: functional; in short: as §1
# Pseudomonas aeruginosa [30] = test: Antibacterial activity against Pseudomonas aeruginosa M7728 clinical isolate expressing blaIMP gene by microdilution test; assay type: functional; in short: as §2
# Acinetobacter sp. [31] = test: Antibacterial activity against Acinetobacter sp. M9013 clinical isolate expressing blaOXA-51 and blaIMP gene by microdilution test; assay type: functional; in short: as §1
# Acinetobacter sp. [32] = test: Antibacterial activity against Acinetobacter sp. M5277 clinical isolate expressing blaPER gene by microdilution test; assay type: functional; in short: as §1
# Enterococcus faecalis [33] = test: Antibacterial activity against Enterococcus faecalis M4899 clinical isolate expressing vanB gene by microdilution test; assay type: functional; in short: as §1
# Pseudomonas aeruginosa [34] = test: Antibacterial activity against Pseudomonas aeruginosa M7525 clinical isolate expressing blaSPM gene by microdilution test; assay type: functional; in short: as §2
# Acinetobacter sp. [35] = test: Antibacterial activity against Acinetobacter sp. M13523 clinical isolate expressing blaOXA-51 gene by microdilution test; assay type: functional; in short: as §1
# Enterococcus faecalis [36] = test: Antibacterial activity against Enterococcus faecalis ATCC 29212 by microdilution test; assay type: functional; in short: as §1
# Acinetobacter sp. [37] = test: Antibacterial activity against Acinetobacter sp. PFAV1 clinical isolate expressing blaOXA-51, blaOXA-58 and blaPER gene by microdilution test; assay type: functional; in short: as §1
# Pseudomonas aeruginosa [38] = test: Antibacterial activity against Pseudomonas aeruginosa M7712 clinical isolate expressing blaSPM gene by microdilution test; assay type: functional; in short: as §2
# Acinetobacter sp. [39] = test: Antibacterial activity against Acinetobacter sp. M9665 clinical isolate expressing blaOXA-51 gene by microdilution test; assay type: functional; in short: as §1
# Acinetobacter sp. [40] = test: Antibacterial activity against Acinetobacter sp. M5179 clinical isolate expressing blaOXA-51 gene by microdilution test; assay type: functional; in short: as §1
# Enterococcus faecalis [41] = test: Antibacterial activity against Enterococcus faecalis M6383 clinical isolate expressing vanA gene by microdilution test; assay type: functional; in short: as §1
# Pseudomonas aeruginosa [42] = test: Antibacterial activity against Pseudomonas aeruginosa M5200 clinical isolate expressing blaVIM and blaGES-1 gene by microdilution test; assay type: functional; in short: as §2
# Enterococcus faecalis [43] = test: Antibacterial activity against Enterococcus faecalis M6983 clinical isolate expressing vanA gene by microdilution test; assay type: functional; in short: as §1
# Pseudomonas aeruginosa [44] = test: Antibacterial activity against Pseudomonas aeruginosa M7907 clinical isolate expressing blaPER gene by microdilution test; assay type: functional; in short: as §2
# Pseudomonas aeruginosa [45] = test: Antibacterial activity against Pseudomonas aeruginosa M5109 clinical isolate expressing blaVIM and blaGES-1 gene by microdilution test; assay type: functional; in short: as §2
# Pseudomonas aeruginosa [46] = test: Antibacterial activity against Pseudomonas aeruginosa M5470 by microdilution test; assay type: functional; in short: as §2
compound,measurement,setting,value
CC[C@H](C)[C@H](NC(=O)[C@H](CCCCN)NC(=O)[C@H](CCCNC(=N)N)NC(=O)[C@H](CC(N)=O)NC(=O)CNC(=O)[C@H](CCCNC(=N)N)NC(=O)[C@H](Cc1ccccc1)NC(=O)[C@@H](NC(=O)[C@H](CS)NC(=O)[C@H](Cc1cnc[nH]1)NC(=O)[C@H](CC(C)C)NC(=O)[C@@H]1CCCN1C(=O)[C@H](CCC(N)=O)NC(=O)[C@@H]1CCCN1C(=O)[C@@H](NC(=O)[C@H](CC(N)=O)NC(=O)[C@@H]1CCCN1C(=O)[C@H](CC(C)C)NC(=O)CNC(=O)[C@@H](NC(=O)CNC(=O)[C@H](CO)NC(=O)[C@H](CC(C)C)NC(=O)[C@H](CC(C)C)NC(=O)[C@H](CC(=O)O)NC(=O)[C@H](CS)NC(=O)[C@@H](NC(=O)[C@@H](N)[C@@H](C)O)[C@@H](C)O)C(C)C)C(C)C)C(C)C)C(=O)N[C@@H](CCCCN)C(=O)N[C@@H](Cc1c[nH]c2ccccc12)C(N)=O (H-TTCDLLSGVGLPNVPQPLHCVFRGNRKIKW-NH2),MIC90,Pseudomonas aeruginosa [1],inactive
same,MIC90,Staphylococcus aureus [2],inactive
same,MIC90,Staphylococcus aureus [3],inactive
same,MIC90,Staphylococcus warneri,inactive
same,MIC90,Klebsiella pneumoniae [4],inactive
same,hemolysis,[5],1.72%
same,MIC90,Staphylococcus cohnii,inactive
same,MIC90,Pseudomonas aeruginosa [6],inactive
same,MIC90,Escherichia coli,inactive
H-FGKEKKAWWRRRKWLK-NH2,MIC90,Enterococcus gallinarum [7],inactive
same,MIC90,Klebsiella pneumoniae [8],inactive
same,MIC90,Pseudomonas aeruginosa [9],inactive
same,MIC90,Enterococcus faecium [10],inactive
same,MIC90,Pseudomonas aeruginosa [1],inactive
same,MIC90,Pseudomonas aeruginosa [11],inactive
same,MIC90,Enterococcus faecium [12],inactive
same,MIC90,Enterococcus faecalis [13],inactive
same,MIC90,Pseudomonas aeruginosa [14],inactive
same,MIC90,Acinetobacter sp. [15],inactive
same,MIC90,Acinetobacter sp. [16],inactive
same,MIC90,Klebsiella pneumoniae [17],inactive
same,MIC90,Enterococcus faecium [18],inactive
same,MIC90,Klebsiella pneumoniae [19],inactive
same,MIC90,Enterococcus gallinarum [20],inactive
same,MIC90,Enterococcus faecium [21],inactive
same,MIC90,Enterococcus faecium [22],inactive
same,MIC90,Acinetobacter sp. [23],inactive
same,MIC90,Klebsiella pneumoniae [4],inactive
same,MIC90,Enterococcus faecium [24],inactive
same,MIC90,Acinetobacter sp. [25],inactive
same,MIC90,Klebsiella pneumoniae [26],inactive
same,hemolysis,[5],1.5%
same,MIC90,Enterococcus faecalis [27],inactive
same,MIC90,Enterococcus faecalis [28],inactive
same,MIC90,Enterococcus faecalis [29],inactive
same,MIC90,Pseudomonas aeruginosa [30],inactive
same,MIC90,Acinetobacter sp. [31],inactive
same,MIC90,Acinetobacter sp. [32],inactive
same,MIC90,Enterococcus faecalis [33],inactive
same,MIC90,Pseudomonas aeruginosa [34],inactive
same,MIC90,Acinetobacter sp. [35],inactive
same,MIC90,Enterococcus faecalis [36],inactive
same,MIC90,Acinetobacter sp. [37],inactive
same,MIC90,Pseudomonas aeruginosa [6],inactive
same,MIC90,Pseudomonas aeruginosa [38],inactive
same,MIC90,Acinetobacter sp. [39],inactive
same,MIC90,Acinetobacter sp. [40],inactive
same,MIC90,Enterococcus faecalis [41],inactive
same,MIC90,Pseudomonas aeruginosa [42],inactive
same,MIC90,Enterococcus faecalis [43],inactive
same,MIC90,Pseudomonas aeruginosa [44],inactive
same,MIC90,Pseudomonas aeruginosa [45],inactive
same,MIC90,Pseudomonas aeruginosa [46],inactive
same,MIC90,Escherichia coli,inactive
